Activity calls are given as the source filed them. The calls are words filed in the database; no cut-off is given here.
Legend:
[1] = target: T1, Prostaglandin G/H synthase 2 (Ovis aries) (UniProt P79208); test: Inhibition of ovine COX2 using TMPD as substrate at 300 uM preincubated for 15 mins
T1 sequence (whole entry): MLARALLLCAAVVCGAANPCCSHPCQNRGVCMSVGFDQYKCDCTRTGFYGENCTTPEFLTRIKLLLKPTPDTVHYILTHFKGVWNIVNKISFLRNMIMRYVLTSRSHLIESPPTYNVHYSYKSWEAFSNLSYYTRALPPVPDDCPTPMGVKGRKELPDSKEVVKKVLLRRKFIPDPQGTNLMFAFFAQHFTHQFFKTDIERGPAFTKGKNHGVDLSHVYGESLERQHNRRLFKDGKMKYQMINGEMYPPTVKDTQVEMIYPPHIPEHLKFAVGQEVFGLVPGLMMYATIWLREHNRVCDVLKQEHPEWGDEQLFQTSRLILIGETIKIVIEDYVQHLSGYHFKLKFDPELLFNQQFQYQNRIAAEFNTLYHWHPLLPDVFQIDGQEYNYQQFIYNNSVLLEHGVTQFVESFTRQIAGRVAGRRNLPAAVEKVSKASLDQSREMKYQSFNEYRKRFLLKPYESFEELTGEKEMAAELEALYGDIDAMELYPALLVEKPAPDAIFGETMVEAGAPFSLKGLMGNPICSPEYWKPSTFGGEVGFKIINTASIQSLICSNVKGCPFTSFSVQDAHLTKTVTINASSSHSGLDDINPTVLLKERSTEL

[2] = target: T2, Prostaglandin G/H synthase 1 (Ovis aries, UniProt P05979); test: (§1) Inhibition of ovine COX1 using TMPD as substrate preincubated for 15 mins
T2 sequence (P05979 whole entry): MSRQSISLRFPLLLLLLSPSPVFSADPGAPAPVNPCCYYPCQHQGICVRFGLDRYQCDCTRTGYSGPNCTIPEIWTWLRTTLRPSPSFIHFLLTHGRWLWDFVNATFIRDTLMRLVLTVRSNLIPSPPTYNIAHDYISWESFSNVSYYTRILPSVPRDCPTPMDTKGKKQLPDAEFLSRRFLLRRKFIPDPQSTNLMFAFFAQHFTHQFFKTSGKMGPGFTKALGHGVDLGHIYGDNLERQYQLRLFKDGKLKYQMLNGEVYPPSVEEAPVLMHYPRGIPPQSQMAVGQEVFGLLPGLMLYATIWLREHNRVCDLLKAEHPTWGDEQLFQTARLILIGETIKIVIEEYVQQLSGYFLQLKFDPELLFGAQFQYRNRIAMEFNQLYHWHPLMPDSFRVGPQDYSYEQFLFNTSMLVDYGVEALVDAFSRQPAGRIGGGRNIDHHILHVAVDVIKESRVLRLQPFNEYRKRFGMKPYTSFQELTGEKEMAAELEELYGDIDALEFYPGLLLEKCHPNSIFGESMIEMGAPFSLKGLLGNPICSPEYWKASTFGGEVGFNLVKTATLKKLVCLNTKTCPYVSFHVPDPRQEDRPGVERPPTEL

[3] = Antiinflammatory activity in human monocytes assessed as inhibition of LPS-induced COX2 expression at 10 uM after 20 hrs using rabbit polyclonal antibody IgG by Western blot analysis; format: functional; conditions: Monocyte
Procedure, shortened: (§2)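 Isolated human monocytes (3 × 10⁶ cells/ml) treated 20 h with test agent or vehicle in the presence of LPS; unstimulated cells as control. Cells lysed; equal protein loads run on SDS-polyacrylamide gel and immunoblotted with rabbit polyclonal antibody to a human COX-2-specific sequence (band ~72 kDa); beta-actin as loading control. Three experiments; dose-response series used for IC50.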

Monocyte [4] = test: Antiinflammatory activity in human monocytes assessed as inhibition of LPS-induced COX2 expression at 100 uM after 20 hrs using rabbit polyclonal antibody IgG by SDS-PAGE analysis; format: functional, cell-based; procedure, shortened: as §2
Monocyte [5] = test: Antiinflammatory activity in human monocytes assessed as inhibition of LPS-induced COX2 expression after 20 hrs using rabbit polyclonal antibody IgG by Western blot analysis; format: functional, cell-based; procedure, shortened: as §2
[6] = target: T3, Prostaglandin G/H synthase 1 (Ovis aries) (UniProt P05979); test: as §1
T3 sequence (whole entry): T2 sequence (P05979 whole entry)

[7] = Antiinflammatory activity in human monocytes assessed as inhibition of LPS-induced COX2 expression assessed per ug of protein at 100 uM after 20 hrs using rabbit polyclonal antibody IgG by SDS-PAGE analysis (reference value: 1.53 +/- 0.3 ng/ug); format: functional, Monocyte; procedure, shortened: as §2
HL-60 = test: Inhibition of superoxide radicals production in human HL60 cells; format: functional
Raji = test: Inhibition of TPA-induced EBV-early antigen activation in human Raji cells; format: cell-based; conditions: human gammaherpesvirus 4, dose or concentration not given here
Monocyte [8] = test: Antiinflammatory activity in human monocytes assessed as inhibition of LPS-induced COX2 expression at 100 uM after 20 hrs using rabbit polyclonal antibody IgG by Western blot analysis; format: functional, cell-based; procedure, shortened: as §2
Monocyte [9] = test: Antiinflammatory activity in human monocytes assessed as inhibition of LPS-induced COX1 expression at 100 uM after 24 hrs using rabbit polyclonal antibody IgG by Western blot analysis; format: functional, cell-based
Procedure, shortened: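 Isolated human monocytes (3 × 10⁶ cells/ml) incubated with LPS, vehicle or test agent; lysates immunoblotted with a specific anti-COX-1 antibody to assess COX-1-like immunoreactivity.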

Monocyte [10] = test: Antiinflammatory activity in human monocytes assessed as inhibition of LPS-induced COX2 expression at 5 uM after 20 hrs using rabbit polyclonal antibody IgG by SDS-PAGE analysis; format: functional, cell-based; procedure, shortened: as §2
[11] = target: T4, Prostaglandin G/H synthase 2 (Homo sapiens) (UniProt P35354); test: Inhibition of COX2 promoter activity in human DLD1 cells at 100 uM; format: cell-based; conditions: DLD-1
T4 sequence (whole entry): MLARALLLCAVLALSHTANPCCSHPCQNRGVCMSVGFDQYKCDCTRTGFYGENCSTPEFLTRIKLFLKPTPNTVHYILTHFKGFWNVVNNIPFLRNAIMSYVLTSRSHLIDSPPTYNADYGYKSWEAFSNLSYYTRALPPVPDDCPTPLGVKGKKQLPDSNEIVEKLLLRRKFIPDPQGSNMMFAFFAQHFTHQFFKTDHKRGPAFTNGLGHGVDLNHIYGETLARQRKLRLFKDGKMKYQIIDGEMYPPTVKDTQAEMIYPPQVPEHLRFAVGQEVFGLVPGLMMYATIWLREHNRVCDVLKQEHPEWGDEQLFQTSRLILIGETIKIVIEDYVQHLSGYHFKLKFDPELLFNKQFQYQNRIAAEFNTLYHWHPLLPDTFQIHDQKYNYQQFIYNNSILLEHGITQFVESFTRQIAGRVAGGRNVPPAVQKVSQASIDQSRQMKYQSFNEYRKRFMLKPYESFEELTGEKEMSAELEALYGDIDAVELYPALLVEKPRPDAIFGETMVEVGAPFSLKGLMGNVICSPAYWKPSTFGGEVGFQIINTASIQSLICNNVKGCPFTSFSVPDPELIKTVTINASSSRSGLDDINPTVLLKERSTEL

[12] = Antiinflammatory activity in human monocytes assessed as inhibition of LPS-induced COX2 expression at 25 uM after 20 hrs using rabbit polyclonal antibody IgG by Western blot analysis; format: functional; conditions: Monocyte; procedure, shortened: as §2

| SMILES | inhibition [1] | inhibition [6] | inhibition (Monocyte [8]) | inhibition (Monocyte [9]) | other results |
| --- | --- | --- | --- | --- | --- |
| COc1cc(/C=C/C(=O)O)ccc1OC/C=C(\C)CCC=C(C)C | 97.5% |  |  |  | IC50 [2]: 54.2 µM; inhibition at 10 µM [3]: 20%; inhibition (Monocyte [4]): Active; inhibition (Monocyte [5]): Dose-dependent effect |
| CC(C)=CCC/C(C)=C/COc1ccc(/C=C/C(=O)O)cc1 | inactive | inactive |  |  | Activity [7]: 1.7 ng/µg |
| COc1cc(/C=C/C(=O)O)ccc1OCC=C(C)C [BOROPINIC ACID] | inactive | inactive |  |  | Activity [7]: 1.78 ng/µg |
| CCOC(=O)/C=C/c1ccc(OC/C=C(\C)CCC=C(C)C)c(OC)c1 |  |  |  |  | inhibition (INH) (HL-60): 45%; inhibition (Raji): 78% |
| CC(C)=CCC/C(C)=C/COc1ccc(/C=C/C(=O)O)cc1C | inactive | inactive | inactive | inactive |  |
| CC(C)=CCOc1ccc(/C=C/C(=O)O)cc1Cl | inactive | inactive | inactive | inactive |  |
| C[C@@H]1C[C@H]2[C@@H]3CCC4=CC(=O)C=C[C@]4(C)[C@@]3(F)[C@@H](O)C[C@]2(C)[C@@]1(O)C(=O)CO |  |  |  |  | inhibition (Monocyte [10]): Active |
| CC(C)=CCOc1ccc(/C=C/C(=O)O)cc1C | inactive | inactive | inactive | inactive |  |
| COC(=O)/C=C/c1ccc(OC/C=C(\C)CCC=C(C)C)c(OC)c1 |  |  |  |  | inhibition (INH) (HL-60): 35%; inhibition [11]: 50%; inhibition (Raji): 81% |
| CC(C)=CCC/C(C)=C/COc1ccc(/C=C/C(=O)O)cc1Cl | inactive | inactive | inactive | inactive |  |
| CC(C)=CCOc1ccc(/C=C/C(=O)O)cc1 | 74% |  |  |  | IC50 [2]: 35.1 µM; inhibition (Monocyte [4]): Active; inhibition at 25 µM [12]: 13%; inhibition (Monocyte [5]): Dose-dependent effect |

Reference: ChEMBL document CHEMBL1833952, “Inhibition of COX-1 activity and COX-2 expression by 3-(4'-geranyloxy-3'-methoxyphenyl)-2-trans propenoic acid and its semi-synthetic derivatives” (Bioorg Med Chem Lett, 2011)
